{
  "source": "paper PMC10228392",
  "about": "(mAbs, 2023)",
  "molecules": {"B1": {"name": "anti-caffeine VHH produced through grafting CDR regions (Caffgraft) (VHH)", "VHH": "QVQLVESGGGLVQAGGSLRLSCTASGRTGTIYSMAWFRQAPGKEREFLATVGWSSGITYYMDSVKGRFTISRDKGKNTVYLQMDSLKPEDTAVYYCTATRAYSVGYDYWGQGTQVTVSS"}, "B2": {"name": "α-caff VHH-F47R: anti-caffeine VHH dimer interface variant with arginine at F47 (Kabat numbering) (antibody, V domains shown)", "VH": "QVQLVESGGGLVQAGGSLRLSCTASGRTGTIYSMAWFRQAPGKERERLATVGWSSGITYYMDSVKGRFTISRDKGKNTVYLQMDSLKPEDTAVYYCTATRAYSVGYDYWGQGTQVTVSS"}},
  "key": {"α-caff VHH": {"tested_on": "α-caff VHH", "design": "species or system llama", "details": "binding to anti-caffeine VHH", "procedure,_shortened": "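Anti-caffeine VHH was dialysed overnight against PBS pH 7.4. Test compound at 50 µM in the syringe was titrated into 10 µM VHH in the cell at 25°C, as 27 injections of 10 µL.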"}, "VHH:VHH dimer": {"tested_on": "VHH:VHH dimer", "test": "Analytical ultracentrifugation, sedimentation equilibrium", "assay_type": "binding", "details": "with vs without stoichiometric caffeine", "procedure,_shortened": "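Sedimentation equilibrium on tag-free, E. coli-expressed anti-caffeine VHH (WT, and F47R with caffeine) at 3, 10 and 30 µM, alone or with stoichiometric caffeine (1.5, 5, 15 µM), at 20°C. Cells were spun 24 h at 27,000, 32,000 and 44,000 rpm and scanned at 294, 260 and 236 nm. All speeds and concentrations were analysed globally: a single-exponential fit gave weight-averaged MW, then a monomer-dimer fit gave assembly constants.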"}, "[1]": {"biological_target": "anti-caffeine VHH produced through grafting CDR regions (Caffgraft)", "test": "AUC"}, "[2]": {"test": "Guanidinium hydrochloride chemical unfolding by circular dichroism", "assay_type": "physicochemical", "details": "25°C"}, "[3]": {"biological_target": "anti-caffeine VHH produced through grafting CDR regions (Caffgraft)", "test": "AUC", "remark": "listed apart in the source"}, "[4]": {"biological_target": "anti-caffeine VHH produced through grafting CDR regions (Caffgraft)", "test": "ITC"}, "[5]": {"test": "Isothermal titration calorimetry", "procedure,_shortened": "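Single arginine interface variants were made by site-directed mutagenesis and expressed in E. coli, and the tag was removed. For low-affinity binding (Turnbull method), 1 mM caffeine was titrated into 100 µM VHH variant, with stoichiometry fixed at n = 0.5 in the fit. Protein concentration came from ε280 30,035 M−1 cm−1 (F47R, V104R) or 28,545 M−1 cm−1 (Y106R).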"}},
  "data": [
    {"molecule": "Cn1c(=O)c2c(ncn2CC(=O)O)n(C)c1=O", "note": "[theophylline-7-acetic acid]", "values": [
      {"measurement": "ΔΔG° penalty (loss in affinity) relative to caffeine", "setting": "α-caff VHH", "result": "~1.5", "unit": "kcal/mol"}
    ]},
    {"molecule": "B1", "values": [
      {"measurement": "fold higher observed dimerization affinity on caffeine binding", "setting": "VHH:VHH dimer", "result": "~28", "unit": "fold"},
      {"measurement": "Kd", "setting": "[1]", "result": 0.848, "unit": "µM"},
      {"measurement": "loss of stability (ΔGu) relative to anti-RNase A VHH", "setting": "[2]", "result": "approximately 1.5 kcal/mol"},
      {"measurement": "m-value", "setting": "[2]; guanidinium hydrochloride", "result": "2.62 ± 0.06", "unit": "kcal mol^−1M^−1"},
      {"measurement": "ΔGu", "setting": "[2]; guanidinium hydrochloride, PBS pH 7.4, 10 μM VHH", "result": "7.6 ± 0.2", "unit": "kcal/mol"},
      {"measurement": "Kd", "setting": "[3]", "result": 23.5, "unit": "µM"},
      {"measurement": "stoichiometry N", "setting": "[3]", "result": 2},
      {"measurement": "Kd", "setting": "[4]", "result": 13.1, "unit": "µM"}
    ]},
    {"molecule": "B2", "values": [
      {"measurement": "ΔΔG° (weaker caffeine binding affinity than anti-caffeine VHH)", "setting": "[5]", "result": "> 5", "unit": "kcal/mol"}
    ]}
  ]
}
